FXIa inh = blocks human coagulation factor XIa protease activity; P03951; purified FXIa, Boc-Glu-Ala-Arg-AMC fluorogenic substrate; inhibition, % at 5 µM; 0.14% of 220,000 active; AID 798;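 active = inhibition of at least 40%; inactive = inhibition below 40%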;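 also: fluorescence of freed AMC excited at 355 nm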
hK5 inh = inhibitors of human kallikrein 5 | recombinant hK5, fluorogenic AMC substrate cleavage | Q9Y337 | 0.59% of 210,000 active | inhibition, % at 5 µM;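 active = inhibition of 40% or more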
thrombin 1536 = thrombin (human) inhibition | inhibition, % at 5 µM | P00734 | 0.26% of 220,000 active | alpha-thrombin, Boc-VPR-AMC fluorogenic substrate cleavage;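 active = inhibition at or above 40%; inactive = inhibition below 40%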
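System: Human alpha-thrombin protein | Medium: pH 7.5 Tris (50 mM) with NaCl 150 mM, Tween 20 0.05% | Times: Enzyme reaction carried out at room temperature | Detection: AMC fluorescence, 355/460 nm | Evaluation: Percent inhibition scaled between no-compound controls and no-enzyme blanks | Benchmarks: Enzyme without compound as high, wells lacking enzyme as low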
Furin inhibitor = inhibitors of human furin | 0.061% of 220,000 active | purified furin, fluorogenic substrate cleavage | AID 463115 | P09958 | inhibition, % at 20 µM or 30 µM; in the data active = inhibition above about 25%
Target sequence (P09958 108-714 limits assumed): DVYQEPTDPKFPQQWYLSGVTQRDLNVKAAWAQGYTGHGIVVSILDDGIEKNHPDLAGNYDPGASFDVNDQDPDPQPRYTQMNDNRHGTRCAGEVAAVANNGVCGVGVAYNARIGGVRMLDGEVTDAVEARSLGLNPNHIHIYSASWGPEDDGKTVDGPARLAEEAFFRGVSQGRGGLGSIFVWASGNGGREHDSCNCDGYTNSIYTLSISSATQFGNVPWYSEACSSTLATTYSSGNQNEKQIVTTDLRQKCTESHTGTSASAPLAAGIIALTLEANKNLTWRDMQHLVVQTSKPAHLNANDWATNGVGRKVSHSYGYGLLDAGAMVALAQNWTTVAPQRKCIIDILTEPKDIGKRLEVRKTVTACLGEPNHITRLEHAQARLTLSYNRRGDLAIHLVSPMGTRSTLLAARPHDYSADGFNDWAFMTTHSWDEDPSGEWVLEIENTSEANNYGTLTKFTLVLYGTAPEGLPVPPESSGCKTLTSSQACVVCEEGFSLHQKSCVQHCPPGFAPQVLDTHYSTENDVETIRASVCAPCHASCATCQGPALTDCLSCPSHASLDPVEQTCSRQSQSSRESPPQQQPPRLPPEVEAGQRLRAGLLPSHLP
FXIIa inh 1536 = inhibitors of human coagulation factor XIIa; P00748; purified FXIIa, Boc-QGR-AMC fluorogenic substrate, 2 h; inhibition, % at 5 µM; 0.3% of 220,000 active; AID 800; in the data active = inhibition above about 40%
Of the large screens only hits and unclear results are named; the others gave an inactive call. An excerpt weighted towards active compounds, which were near 1.1% of everything screened.

O=C(O)c1cccc(N2CCCC2)c1	hK5 inh 128
CN1CCN(NC(=O)c2ccc(S(=O)(=O)N3CC4(C)CC3CC(C)(C)C4)cc2)CC1 (stereo not drawn)	none
CC1(C)CC(=O)C(/C=N/c2ccccn2)=C(O)C1	Furin inhibitor 51
O=C(N/N=C/c1cccc(Cl)c1)C(c1ccncc1)N1CCOCC1 (stereo not drawn)	none
O=C(O)/C=C/C(=O)N1CCN(S(=O)(=O)c2cc(C(F)(F)F)ccc2Cl)CC1	hK5 inh 53
CCNC(=O)NC(=O)C(C)OC(=O)c1cccn1C (stereo not drawn)	none
CC(=O)Nc1ccc(N2C(=O)CSC2c2ccccc2[N+](=O)[O-])cc1 (stereo not drawn)	none (no result: hK5 inh)
CC(=O)Nc1ccccc1-c1nc2ccc(C(=O)N3CCN(c4cccc(C)c4)C(C)C3)cc2[nH]c1=O (stereo not drawn)	hK5 inh 59
CC12CCC(C(=O)N3CCN(c4ccccc4)CC3)(CC1=O)C2(C)C (stereo not drawn)	hK5 inh 54
Cn1nnc(NC(=S)NC(=O)Cc2ccccc2)n1	none (no result: FXIIa inh 1536)
COc1ccccc1-n1c(SCc2cc(=O)oc3cc(O)ccc23)nc2ccccc2c1=O	none
S=C(NCC1CCCO1)Nc1ccc(Nc2ccccc2)cc1 (stereo not drawn)	hK5 inh 40
O=C1CC(/C=C/c2ccncc2)=Nc2ccccc2N1	none
CC1CCCC(C)N1C(=O)COc1ccc([N+](=O)[O-])cc1Cl (stereo not drawn)	none
Cc1ccc(C)c(SCC(=O)OCC(=O)Nc2ccc(S(=O)(=O)N3CCOCC3)cc2)c1	thrombin 1536 50
C#Cc1ccc([C@@H]2C=C(C(=O)N3CCN(Cc4ccc5c(c4)OCO5)CC3)O[C@H](OCCCCO)C2)cc1	none
O=C(COc1ccc2c(c1)OCO2)Nc1ccccc1C(F)(F)F	none

Bioassay records (PubChem BioAssay)
